# Results gathered from unrelated publications.
# Lines come from different studies, so protocols differ.
# KCNA1: Potassium voltage-gated channel subfamily A member 1 (KCNA1, Homo sapiens, UniProt Q09470)
Structure (SMILES),target,test,system,conditions,measurement,value
CNc1ncc2c(/C=C/C(=O)N3CCC(OC)CC3)nn(Cc3cccc(C(F)(F)F)c3)c2n1,"Cyclin-dependent kinase 3, with cyclin E1 (CDK3, Homo sapiens, UniProt Q00526)","enzyme activity, inhibitor, radiometric",,1 µM,remaining activity,93%
C=CC(=O)N1CCC(COCC(=O)N2CCN(c3nc(-c4cnc(N)nc4C(F)F)nc(N4CCOC[C@@H]4C)n3)CC2)CC1,"Serine/threonine-protein kinase SBK1 (SBK1, Homo sapiens, UniProt Q52WX2)","binding, competition with immobilised ligand",,1 µM,remaining binding,100%
Cc1cc([C@@H](C)Nc2ccccc2C(=O)O)c2nc(N3CCC(F)(F)CC3)c(C#N)c(=O)n2c1,"RAF proto-oncogene serine/threonine-protein kinase (RAF1, Homo sapiens, UniProt P04049)","binding, competition with immobilised ligand",,10 µM,remaining binding,90%
CC(=O)c1c(C)c2cnc(Nc3ccc(N4CCNCC4)cn3)nc2n(C2CCCC2)c1=O,"Cyclin-dependent kinase 3 (CDK3, Homo sapiens, UniProt Q00526)","enzyme activity, inhibitor, ADP detection",,1 µM,activity vs control,90%
O=C1NC(=O)C(c2ccccc2)(c2ccccc2)N1,KCNA1,"ion current, inhibitor, patch clamp",,30 µM,inhibition,20.6%
CC[C@H](C)[C@H](NC(=O)[C@H](CCC(N)=O)NC(=O)[C@H](CCCNC(=N)N)NC(=O)[C@H](CO)NC(=O)[C@H](Cc1c[nH]cn1)NC(=O)[C@@H]1CCCN1C(=O)[C@H](C)NC(=O)[C@H](CO)NC(=O)[C@H](CC(C)C)NC(=O)CNC(=O)[C@@H]1CCCN1C(=O)[C@H](CCC(N)=O)NC(=O)[C@H](CCC(N)=O)NC(=O)[C@H](CCCNC(=N)N)NC(=O)[C@H](CO)NC(=O)CNC(=O)[C@H](CO)NC(=O)[C@H](CO)NC(=O)[C@H](CCC(=O)O)NC(=O)[C@@H]1CCCN1C(=O)[C@@H]1CCCN1C(=O)[C@@H]1CCCN1C(=O)[C@H](CO)NC(=O)[C@H](CC(C)C)NC(=O)[C@H](CO)NC(=O)[C@@H](NC(=O)CN)[C@@H](C)O)C(=O)N1CCC[C@H]1C(=O)N[C@@H](C)C(=O)N1CCC[C@H]1C(=O)N[C@@H](CCC(N)=O)C(=O)NCC(=O)N[C@@H](C)C(=O)N[C@H](C(=O)N[C@@H](CC(C)C)C(=O)N[C@H](C(=O)N[C@@H](CCC(N)=O)C(=O)N[C@@H](CCCNC(=N)N)C(=O)N[C@@H](CCC(=O)O)C(=O)N[C@@H](CCCCN)C(=O)N[C@@H](CC(=O)O)C(=O)N[C@@H](CC(C)C)C(=O)N1CCC[C@H]1C(=O)N[C@@H](CC(N)=O)C(=O)N[C@@H](Cc1ccc(O)cc1)C(=O)N[C@@H](CC(N)=O)C(=O)N[C@@H](Cc1c[nH]c2ccccc12)C(=O)N[C@@H](CC(N)=O)C(=O)N[C@@H](CO)C(=O)N[C@@H](Cc1ccccc1)C(=O)NCC(=O)N[C@@H](CC(C)C)C(=O)N[C@@H](CCCNC(=N)N)C(=O)N[C@@H](Cc1ccccc1)C(N)=O)C(C)C)C(C)C,"KiSS-1 receptor (KISS1R, Homo sapiens, UniProt Q969F8, N119A)","inositol phosphate, agonist",HEK293,,Emax,93.6%
CCCN1C[C@H](CSC)C[C@@H]2c3cccc4[nH]cc(c34)C[C@H]21,KCNA1,"ion current, inhibitor, patch clamp",,30 µM,inhibition,34.8%
COc1ccc(S(=O)(=O)N(CC(=O)NO)CC(C)C)cc1,"Collagenase 3 (MMP13, Homo sapiens, UniProt P45452)","enzyme activity, inhibitor",,0.5 µM,inhibition,51.2%
CC(C)NCC(O)COc1cccc2ccccc12 (stereo not drawn),KCNA1,"ion current, inhibitor, patch clamp",,10 µM,inhibition,20.2%
COc1cc(-c2cncc3c2CN(C)Cc2cc(N4CCNCC4)ccc2-3)cc(OC)c1OC,"Insulin receptor (INSR, Homo sapiens, UniProt P06213)","enzyme activity, inhibitor",,1 µM,remaining activity,107%
CNCCCC12CCC(c3ccccc31)c1ccccc12,KCNA1,"ion current, inhibitor, patch clamp",,3 µM,inhibition,2.68%
O=C(O)CNc1cccc(CN(Cc2ccc(-n3cccn3)cc2)S(=O)(=O)c2cccnc2)n1,"Prostaglandin E2 receptor EP2 subtype (PTGER2, Homo sapiens, UniProt P43116)","ligand displacement, radioligand",,10 µM,inhibition,95%
